Consider one substance from PMC5480654 (Cancer Growth and Metastasis, 2017).

Data set [1] concerns MDA-MB-231 cells. Kind of data set: Ki67 and CD31 staining of primary tumors. The format is in vivo, mouse.
Data set [2] has as its system MDA-MB-231 cells. The format is in vivo, mouse. The following applies: 15 mg/kg ip every other day. The gist of the method:
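Six-week-old female NSG mice, in groups of 4, received 2 × 10^6 cells (grown in RPMI with 5% FBS) into the fourth mammary fat pad. Tumors grew for 2 weeks before stapled peptide treatment began, given intraperitoneally every other day for 5 weeks, […]. Mice were then euthanized and the dissected tumors were weighed individually.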

The nature of data set [3]: Tolerability in treated NSG mice. The format is in vivo, mouse.
A further data set relates to breast cancer cells. Kind of data set: Cell proliferation in vitro. The format is cell-based.
The nature of data set [4]: Biodistribution of I125-labeled peptides. It counts as in vivo, mouse.
The nature of data set [5]: Blood clearance of I125-labeled peptides. The format is in vivo, mouse. Particulars: calculated by the authors, stated in Discussion. The gist of the method: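 Peptides were iodinated with I125 on iodination beads (1 bead per 50 µg peptide): I125 was preincubated with the beads for 5 min, then peptide in PBS was added for 15 to 20 min. Free label was removed on 1K-cutoff filters, and labeling efficiency was checked by TLC (85% methanol). Dosing was i.v. via the tail vein, with blood drawn from the opposite vein at 5, 30, 60 min, 3 h and 24 h (3 animals). Blood was weighed, gamma-counted and expressed as activity/g to derive half-life.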

For a further data set, the system named is WASF3. Particulars: in vitro; cited from earlier work.

Consider “FAM-PEG3-LEK*TNS* LAKIIRQL (sidechain bridge or staple) [WAHM1]”, for which the “Ki67 staining of primary tumors (proliferation potential)” value in the data set on MDA-MB-231 cells [1] (WAHM1-treated vs control mice, printed as 25% vs 22%, no significant difference) amounted to 25%. Also, the “number and size of microvessels in the primary tumors (anti-CD31)” value in the data set on MDA-MB-231 cells [1] (after 5 weeks, vs vehicle alone) was “significant reduction after 5 weeks in the number and size of microvessels”. Besides, in the data set with MDA-MB-231 cells [2] (5 weeks, vs control tumors), the “weight of the tumors at conclusion of treatment” value is reported as “significant reduction”. For the same substance, the “number of surface tumor nodules on the lungs” value in the data set with MDA-MB-231 cells [2] (5 weeks, vs vehicle control) is listed as “significant reduction in the number of surface tumor nodules”. Further, in the data set on MDA-MB-231 cells [2] (after 5 weeks, vs DMSO vehicle), the “dissemination of tumor cells (bioluminescence imaging)” value is reported as “significant reduction in the observed extent of dissemination of tumor cells”. Moreover, the “overall body weight at conclusion of treatment” value in data set [3] (15 mg/kg ip every other day, 5 weeks) is “reduced”. In data set [3] (30 mg/kg ip every other day, after 2 weeks, dose discontinued), the “morbidity at the higher dose” value was “significant morbidity and weight loss”. Besides, the “effect on cell proliferation” value in the data set with breast cancer cells is given as “does not affect cell proliferation”. For the same substance, in data set [4] (I125-labeled Tyr-N-term versions, SPECT), the “tumor uptake, WAHM1 compared with WANT3-v1” value is reported as “significantly greater than for the WANT3-v1 peptide”. For the same substance, the “radioactivity per gram of tissue (gamma counting)” value in data set [4] (I125-labeled peptide, organs and tumor isolated after 72 h) is on record as “significant uptake in tumors after 72 hours”. Besides, the “retention time in the blood system” value in data set [5] is given as ~ 30 minutes. Besides, the “phosphoactivation of WASF3” value with WASF3 was “suppresses phosphoactivation of WASF3”.
